Results gathered from unrelated publications.
Compare with care: the assays were run in different laboratories.
TYK2 JH1: Non-receptor tyrosine-protein kinase TYK2, JH1 (TYK2, Homo sapiens, UniProt P29597)
TYK2 JH2: Non-receptor tyrosine-protein kinase TYK2, JH2 (TYK2, Homo sapiens, UniProt P29597)
TYK2: Non-receptor tyrosine-protein kinase TYK2 (TYK2, Homo sapiens, UniProt P29597)

| SMILES | target | assay | setting | remaining binding |
| --- | --- | --- | --- | --- |
| O=C(NCCCN1CCOCC1)c1ccc(Nc2ncc(Cl)c(-c3ccc(Cl)s3)n2)cc1 | TYK2 JH1 | binding, competition with immobilised ligand | 1 µM | 26% |
| CC(=O)N1CCC(c2ccc(C(=O)NC3=NCCN3)cc2C(F)(F)F)CC1 | TYK2 JH2 | cell-free assay, competition with immobilised ligand | 1 µM | 100% |
| CN(CCCC(F)(F)F)c1nccc(-c2cnn3ncccc23)n1 | TYK2 JH1 | cell-free assay, competition with immobilised ligand | 1 µM | 100% |
| COc1cnc(Nc2cccc(S(N)(=O)=O)c2)nc1N1CCN(c2ccccc2)CC1 | TYK2 JH2 | binding, competition with immobilised ligand | 1 µM | 85% |
| N[C@H]1CCN(c2nccc(-c3cnn4ncccc34)n2)C1 | TYK2 | binding | 1 µM | 78% |
| O=C(c1ccc(Nc2ncc(Cl)c(-c3cc4ccccc4s3)n2)cc1)N1CCC(N2CCCC2)CC1 | TYK2 JH2 | binding, competition with immobilised ligand | 1 µM | 0.1% |
| c1cnn2ncc(-c3ccnc(N4CCC45COC5)n3)c2c1 | TYK2 | binding | 1 µM | 66% |
| O=C(c1ccc(Nc2nccc(-c3cc4ccccc4s3)n2)cc1)N1CCC(N2CCCC2)CC1 | TYK2 JH2 | binding, competition with immobilised ligand | 1 µM | 0.1% |
| CC(=O)c1c(NS(C)(=O)=O)c2cc(-c3ccc(Cl)cc3)c(-c3ccc(Cl)cc3Cl)nc2n(C)c1=O | TYK2 JH2 | cell-free assay, competition with immobilised ligand | 1 µM | 89% |
| N#Cc1ccccc1CSc1nnc2c(n1)[nH]c1ccccc12 | TYK2 JH1 | binding, competition with immobilised ligand | 10 µM | 96% |
| Cc1cnc(Nc2ccc(C(=O)N3CCC(N4CCCC4)CC3)cc2)nc1-c1cc2ccccc2s1 | TYK2 JH2 | binding, competition with immobilised ligand | 1 µM | 0% |
| CN(C)c1nccc(-c2cnn3ncccc23)n1 | TYK2 | binding | 1 µM | 100% |
| O=C(NCCCN1CCOCC1)c1ccc(Nc2nccc(-c3cc4ccccc4s3)n2)cc1 | TYK2 JH2 | binding, competition with immobilised ligand | 1 µM | 0% |
| CN(C)c1ncc(F)c(-c2cnn3ncccc23)n1 | TYK2 JH1 | cell-free assay, competition with immobilised ligand | 1 µM | 87% |
| CC(=O)Nc1c(C(C)=O)c(=O)n(C)c2nc(-c3ccc(Cl)cc3Cl)c(-c3ccc(Cl)cc3)cc12 | TYK2 JH2 | cell-free assay, competition with immobilised ligand | 1 µM | 100% |
| CNC(=O)[C@@H]1CC[C@@H](n2c(-c3ccc4cnccc4c3)nc3ccc(C(=O)NCc4cccc(C(N)=O)c4)cc32)C1 | TYK2 JH1 | binding, competition with immobilised ligand | 1 µM | 99% |
| O=C(N[C@H]1CCCCC/C=C\C2C[C@@]2(C(=O)O)NC(=O)[C@@H]2C[C@@H](Oc3ccncc3)CN2C1=O)OC1CCCC1 (some centres unmarked) | TYK2 JH1 | binding, competition with immobilised ligand | 1 µM | 98% |
| Nc1ncc2c(n1)-c1c([nH]c3ccc(C#CC4CC4)cc13)CCCC2 | TYK2 JH2 | binding, competition with immobilised ligand | 1 µM | 73% |

| SMILES | target | assay | setting | remaining binding |
| --- | --- | --- | --- | --- |
| O=C(Nc1c[nH]nc1C(=O)NC1CCNCC1)c1cc(F)cc(F)c1 | TYK2 JH2 | binding, competition with immobilised ligand | 1 µM | 100% |
| CN1CCN(c2ccc(Nc3nccc(-c4cccc([N+](=O)[O-])c4)n3)cc2C(F)(F)F)CC1 | TYK2 | binding | 10 µM | 0% |
| COc1ccnn2ncc(-c3ccnc(N(C)C)n3)c12 | TYK2 | binding | 1 µM | 68% |
| c1cncc(-c2cccc(Nc3nccc(NC4CCCCC4)n3)c2)c1 | TYK2 JH1 | binding, competition with immobilised ligand | 10 µM | 0.2% |
| F[C@@H]1CCN(c2nccc(-c3cnn4ncccc34)n2)C1 | TYK2 | binding | 1 µM | 100% |
| CCN1CCN(Cc2ccc(C(=O)Nc3ccc(C)c(Oc4ccc5c(c4)CC(=O)N5)c3)cc2C(F)(F)F)CC1 | TYK2 JH2 | binding, competition with immobilised ligand | 1 µM | 100% |
| C[C@@H]1CN(c2ccc3ncc(-c4ccc5[nH]nc(C6CC6)c5c4)n3n2)C[C@H](C)O1 | TYK2 | binding, competition with immobilised ligand | 0.5 µM | 100% |
| FC(F)(F)Oc1cccc(-c2cnc3ccc(-c4ccncc4)nn23)c1 | TYK2 JH1 | binding, competition with immobilised ligand | 5 µM | 53% |
| Cc1noc([C@H]2C[C@@H](c3ccc(C(F)(F)F)cc3)CN(C(=O)N3CCS(=O)(=O)C3)C2)n1 | TYK2 JH1 | cell-free assay, competition with immobilised ligand | 1 µM | 100% |
| COc1cnc(Nc2cccc(S(N)(=O)=O)c2)nc1N1CCN(c2ccccc2)C(=O)C1 | TYK2 JH1 | binding, competition with immobilised ligand | 1 µM | 39% |
| C[C@H](c1ccc(F)cc1)N(Cc1cccc(C(=O)O)c1)C(=O)c1cnc2ccccc2c1 | TYK2 JH2 | cell-free assay, competition with immobilised ligand | 1 µM | 92% |
| COc1ncc2cc3ccccc3nc2c1C#N | TYK2 JH1 | cell-free assay, competition with immobilised ligand | 5 µM | 69% |
| O=C(NCC1CCOCC1)c1n[nH]cc1NC(=O)c1c(F)cccc1F | TYK2 JH1 | binding, competition with immobilised ligand | 1 µM | 91% |
| CCc1ccccc1C(=O)Nc1n[nH]c2c(C)c(F)c(C3C(C#N)=C(C)N(C)C(C)=C3C#N)cc12 | TYK2 JH1 | cell-free assay, competition with immobilised ligand | 1 µM | 100% |
| O=C(c1ccc(Nc2ncc(Cl)c(-c3ccc(Cl)s3)n2)cc1)N1CCC(N2CCCC2)CC1 | TYK2 JH1 | binding, competition with immobilised ligand | 1 µM | 25% |
| Cc1c[nH]c2nccc(Oc3c(F)cc(Nc4cc(Cl)nc(N)n4)cc3F)c12 | TYK2 JH2 | cell-free assay, competition with immobilised ligand | 0.1 µM | 89% |
| CC1CCCN1c1nccc(-c2cnn3ncccc23)n1 (centres unmarked) | TYK2 JH1 | cell-free assay, competition with immobilised ligand | 1 µM | 100% |
